Tests used:
Format in all cases: functional
Conditions in all cases: read-out: GI
NCI-H226 = experiment: Antitumor activity against human NCI-H226 cells assessed as growth inhibition at 10 uM relative to control
Summary of the method: (§1)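 After drug addition, plates were incubated 48 h at 37 °C under 5% CO2. Adherent cells were fixed with cold TCA (10% final, 60 min, 4 °C) and suspension cells with 16% final TCA. Staining used 0.4% SRB in 1% acetic acid, solubilized in 10 mM trizma, read at A515. Percent growth was calculated from time-zero, control and treated absorbances.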

HCT-116 = experiment: Antitumor activity against human HCT-116 cells assessed as growth inhibition at 10 uM relative to control; summary of the method: as §1
HOP-92 = experiment: Antitumor activity against human HOP-92 cells assessed as growth inhibition at 10 uM relative to control; summary of the method: as §1
K562 = experiment: Antitumor activity against human K562 cells assessed as growth inhibition at 10 uM relative to control; summary of the method: as §1
MDA-MB-435 = experiment: Antitumor activity against human MDA-MB-435 cells assessed as growth inhibition at 10 uM relative to control; summary of the method: as §1
LOX IMVI = experiment: Antitumor activity against human LOX IMVI cells assessed as growth inhibition at 10 uM relative to control; summary of the method: as §1
PC-3 = experiment: Antitumor activity against human PC-3 cells assessed as growth inhibition at 10 uM relative to control; summary of the method: as §1
HL-60 = experiment: Antitumor activity against human HL-60 cells assessed as growth inhibition at 10 uM relative to control; summary of the method: as §1
KM12 = experiment: Antitumor activity against human KM12 cells assessed as growth inhibition at 10 uM relative to control; summary of the method: as §1
RXF 393 = experiment: Antitumor activity against human RXF 393 cells assessed as growth inhibition at 10 uM relative to control; summary of the method: as §1
COLO 205 = experiment: Antitumor activity against human COLO 205 cells assessed as growth inhibition at 10 uM relative to control; summary of the method: as §1
UO-31 = experiment: Antitumor activity against human UO-31 cells assessed as growth inhibition at 10 uM relative to control
Summary of the method: (§2)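 Drug exposure 48 h at 37 °C, 5% CO2. Adherent cells fixed with cold TCA (10% final), suspension cells with TCA (16% final). Stained with 0.4% SRB in 1% acetic acid, dissolved in 10 mM Tris, A515. Growth relative to time-zero and untreated control.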

DU-145 = experiment: Antitumor activity against human DU-145 cells assessed as growth inhibition at 10 uM relative to control; summary of the method: as §1
RPMI-8226 = experiment: Antitumor activity against human RPMI-8226 cells assessed as growth inhibition at 10 uM relative to control; summary of the method: as §1
NCI-H522 = experiment: Antitumor activity against human NCI-H522 cells assessed as growth inhibition at 10 uM relative to control; summary of the method: as §1
SF-295 = experiment: Antitumor activity against human SF-295 cells assessed as growth inhibition at 10 uM relative to control; summary of the method: as §1
SR = experiment: Antitumor activity against human SR cells assessed as growth inhibition at 10 uM relative to control; summary of the method: as §2
NCI/ADR-RES = experiment: Antitumor activity against human NCI-ADR-RES cells assessed as growth inhibition at 10 uM relative to control; summary of the method: as §1
BT-549 = experiment: Antitumor activity against human BT-549 cells assessed as growth inhibition at 10 uM relative to control; summary of the method: as §1
M14 = experiment: Antitumor activity against human M14 cells assessed as growth inhibition at 10 uM relative to control; summary of the method: as §1
HCC 2998 = experiment: Antitumor activity against human HCC 2998 cells assessed as growth inhibition at 10 uM relative to control; summary of the method: as §1
SW-620 = experiment: Antitumor activity against human SW-620 cells assessed as growth inhibition at 10 uM relative to control; summary of the method: as §2
SNB-19 = experiment: Antitumor activity against human SNB-19 cells assessed as growth inhibition at 10 uM relative to control; summary of the method: as §2
786-0 = experiment: Antitumor activity against human 786-0 cells assessed as growth inhibition at 10 uM relative to control; summary of the method: as §1
Hs-578T = experiment: Antitumor activity against human Hs-578T cells assessed as growth inhibition at 10 uM relative to control; summary of the method: as §1
HOP-62 = experiment: Antitumor activity against human HOP-62 cells assessed as growth inhibition at 10 uM relative to control; summary of the method: as §1
ACHN = experiment: Antitumor activity against human ACHN cells assessed as growth inhibition at 10 uM relative to control; summary of the method: as §1
IGROV-1 = experiment: Antitumor activity against human IGROV-1 cells assessed as growth inhibition at 10 uM relative to control; summary of the method: as §1
Malme-3M = experiment: Antitumor activity against human Malme-3M cells assessed as growth inhibition at 10 uM relative to control; summary of the method: as §1
NCI-H322M = experiment: Antitumor activity against human NCI-H322M cells assessed as growth inhibition at 10 uM relative to control; summary of the method: as §1
SK-MEL-28 = experiment: Antitumor activity against human SK-MEL-28 cells assessed as growth inhibition at 10 uM relative to control; summary of the method: as §2
CCRF-CEM = experiment: Antitumor activity against human CCRF-CEM cells assessed as growth inhibition at 10 uM relative to control; summary of the method: as §1
SF-268 = experiment: Antitumor activity against human SF-268 cells assessed as growth inhibition at 10 uM relative to control; summary of the method: as §1
SK-MEL-5 = experiment: Antitumor activity against human SK-MEL-5 cells assessed as growth inhibition at 10 uM relative to control; summary of the method: as §2
MDA-MB-231 = experiment: Antitumor activity against human MDA-MB-231 cells assessed as growth inhibition at 10 uM relative to control; summary of the method: as §1
U-251 = experiment: Antitumor activity against human U-251 cells assessed as growth inhibition at 10 uM relative to control; summary of the method: as §2
SNB-75 = experiment: Antitumor activity against human SNB-75 cells assessed as growth inhibition at 10 uM relative to control; summary of the method: as §2
MDA-MB-468 = experiment: Antitumor activity against human MDA-MB-468 cells assessed as growth inhibition at 10 uM relative to control; summary of the method: as §1
OVCAR-8 = experiment: Antitumor activity against human OVCAR-8 cells assessed as growth inhibition at 10 uM relative to control; summary of the method: as §1
T47D = experiment: Antitumor activity against human T47D cells assessed as growth inhibition at 10 uM relative to control; summary of the method: as §2
EKVX = experiment: Antitumor activity against human EKVX cells assessed as growth inhibition at 10 uM relative to control; summary of the method: as §1
A498 = experiment: Antitumor activity against human A498 cells assessed as growth inhibition at 10 uM relative to control; summary of the method: as §1
OVCAR-3 = experiment: Antitumor activity against human OVCAR-3 cells assessed as growth inhibition at 10 uM relative to control; summary of the method: as §1
MOLT-4 = experiment: Antitumor activity against human MOLT-4 cells assessed as growth inhibition at 10 uM relative to control; summary of the method: as §1
SF-539 = experiment: Antitumor activity against human SF-539 cells assessed as growth inhibition at 10 uM relative to control; summary of the method: as §1
NCI-H23 = experiment: Antitumor activity against human NCI-H23 cells assessed as growth inhibition at 10 uM relative to control; summary of the method: as §1

N#Cc1c(-c2ccc(Cl)cc2)nc(N/N=C/c2ccco2)nc1N1CCOCC1
inhibition of growth at 10 µM (NCI-H226): 59.4% | inhibition of growth at 10 µM (HCT-116): 23.9% | inhibition of growth at 10 µM (HOP-92): 59.4% | inhibition of growth at 10 µM (K562): < 1% | inhibition of growth at 10 µM (MDA-MB-435): 20.6% | inhibition of growth at 10 µM (LOX IMVI): 21.3% | inhibition of growth at 10 µM (PC-3): 31.7% | inhibition of growth at 10 µM (HL-60): < 1% | inhibition of growth at 10 µM (KM12): < 1% | inhibition of growth at 10 µM (RXF 393): < 1% | inhibition of growth at 10 µM (COLO 205): 24.8% | inhibition of growth at 10 µM (UO-31): 72.9% | inhibition of growth at 10 µM (DU-145): 14.6% | inhibition of growth at 10 µM (RPMI-8226): 33.5% | inhibition of growth at 10 µM (NCI-H522): 37.7% | inhibition of growth at 10 µM (SF-295): 26.2% | inhibition of growth at 10 µM (SR): < 1% | inhibition of growth at 10 µM (NCI/ADR-RES): 24.2% | inhibition of growth at 10 µM (BT-549): 41.5% | inhibition of growth at 10 µM (M14): 28.6% | inhibition of growth at 10 µM (HCC 2998): 25.2% | inhibition of growth at 10 µM (SW-620): 17.8% | inhibition of growth at 10 µM (SNB-19): 20% | inhibition of growth at 10 µM (786-0): 25.9% | inhibition of growth at 10 µM (Hs-578T): 31.8% | inhibition of growth at 10 µM (HOP-62): 33.6% | inhibition of growth at 10 µM (ACHN): 23.3% | inhibition of growth at 10 µM (IGROV-1): 74.2% | inhibition of growth at 10 µM (Malme-3M): 57.6% | inhibition of growth at 10 µM (NCI-H322M): 30.6% | inhibition of growth at 10 µM (SK-MEL-28): 34.1% | inhibition of growth at 10 µM (CCRF-CEM): 11.3% | inhibition of growth at 10 µM (SF-268): 25.5% | inhibition of growth at 10 µM (SK-MEL-5): 19.1% | inhibition of growth at 10 µM (MDA-MB-231): 25.5% | inhibition of growth at 10 µM (U-251): < 1% | inhibition of growth at 10 µM (SNB-75): 89.7% | inhibition of growth at 10 µM (MDA-MB-468): 69.1% | inhibition of growth at 10 µM (OVCAR-8): 21.1% | inhibition of growth at 10 µM (T47D): 76.8% | inhibition of growth at 10 µM (EKVX): 53.5% | inhibition of growth at 10 µM (A498): < 1% | inhibition of growth at 10 µM (OVCAR-3): 33.4% | inhibition of growth at 10 µM (MOLT-4): 17% | inhibition of growth at 10 µM (SF-539): 24.7% | inhibition of growth at 10 µM (NCI-H23): 29.2%

— ChEMBL document CHEMBL5376013, “Design, synthesis and biological evaluation of novel morpholinopyrimidine-5-carbonitrile derivatives as dual PI3K/mTOR inhibitors” (RSC Med Chem, 2024)
